Assay [1] in a line: Selectivity index, ratio of IC50 for human HepG2 cells to IC50 for chloroquine-resistant Plasmodium falciparum W2.
The subject of assay [2] is K562. Kind of assay: Cytotoxicity against human K562 cells after 72 hrs by flow cytometry. Format: functional, cell-based. The gist of the method: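 Cells were treated with a concentration range for 72 h at 37 °C, 6% CO2, with solvent and doxorubicin controls, and wells were checked for precipitate. Cells were stained with propidium iodide and live cells counted by flow cytometry. IC50 is the concentration giving a 50% decrease in proliferation versus control, from nonlinear regression of dose–response curves, mean of three independent experiments.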

Assay [3] in a line: Selectivity index, ratio of IC50 for human K562 cells to IC50 for chloroquine-resistant Plasmodium falciparum W2.
In assay [4] the test system is HepG2. Kind of assay: Cytotoxicity against human HepG2 cells after 72 hrs by MTT assay. Format: cell-based. An outline of the steps:
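Cells in RPMI with 10% FBS, glutamine and penicillin/streptomycin were grown 24 h at 37 °C, 6% CO2, then exposed to a concentration range for 72 h. Wells were checked microscopically for precipitate. MTT (5 mg/mL in PBS) was added in serum-free medium for 2 h, formazan dissolved in DMSO, and absorbance read at 570 nm (630 nm reference). Viability is % of untreated control; the 50% cytotoxic concentration comes from the dose–response curve, mean of three experiments.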
A general note: Tetrazolium assays rely on reduction of a dye to a coloured formazan, in cell work by metabolically active cells.

The subject of assay [5] is Plasmodium falciparum. Kind of assay: Antiplasmodial activity against chloroquine-resistant Plasmodium falciparum W2 infected in human erythrocyte after 48 hrs by flow cytometry. Format: functional, organism-based. An outline of the steps: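 W2 strain (chloroquine-, pyrimethamine- and proguanil-resistant) kept in RPMI 1640 with 25 mM HEPES, 25 mM NaHCO3 and 10% A+ human serum. Cultures held at 37 °C under 10% O2, 6% CO2, 84% N2. Assay wells at 2% haematocrit; compounds added in DMSO or water. Incubated 48 h with no medium change. Infected erythrocytes counted by hydroethidine flow cytometry. IC50 taken from three independent experiments.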
A general note: In flow cytometry, cells or beads pass a laser one at a time.

In assay [6] the test system is Leishmania donovani. Kind of assay: Antileishmanial activity against GFP-transfected Leishmania donovani HOM/IN/01/2001 promastigotes after 72 hrs. Format: functional, organism-based. To be noted: HOM/IN/01/2001, 72 h. An outline of the steps: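 GFP-expressing promastigotes at 10⁵ parasites/mL in medium with 10% FCS and G418, exposed in duplicate to a concentration range of compounds in DMSO (final <0.5% v/v) for 72 h at 27 °C. DMSO and amphotericin B controls were included. Growth was read by flow cytometry (488 nm argon laser, green FL1 fluorescence). The IC50 is the 50% growth decrease, from three independent experiments.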

For assay [7], the system named is Toxoplasma gondii. Kind of assay: Antitoxoplasmic activity against Toxoplasma gondii PRU-betaGal tachyzoite after 96 hrs by colorimetric microtiter assay. Format: functional, organism-based. The gist of the method:
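Confluent HFF monolayers (10⁴ cells seeded per well) in phenol red-free RPMI 1640 with 10% FCS and glutamine/penicillin–streptomycin were infected with 2×10³ tachyzoites per well for 3 h at 37 °C, 6% CO2. Compounds in DMSO (<0.5% v/v) were added in triplicate for 96 h. CPRG was then added for 24 h and β-galactosidase read at 570/630 nm, blanked on uninfected wells. IC50 from three independent experiments.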

The mark [8] stands for this setting: Homo sapiens, K562, 72 h, read-out: IC50.
Setting [9] is: Homo sapiens, HepG2, 72 h, read-out: IC50.
Setting [10] is: Plasmodium falciparum, W2, 48 h, read-out: IC50.

The IC50 is the midpoint of a concentration-inhibition curve.

For the compound `Cc1ccc(S(=O)(=O)Cc2nc(Nc3ccc(F)cc3)c3ccccc3n2)cc1`, the “Ratio IC50” value was above 0.75 in assay [1] and above 1 in assay [3]. Moreover, the IC50 is above 20 µM in assay [2] (setting [8]), above 15 µM in assay [4] (setting [9]) and 20 µM in assay [5] (setting [10]).

As for `Cc1ccc(S(=O)(=O)Cc2nc(Nc3ccc(F)cc3)c3cc([N+](=O)[O-])ccc3n2)cc1`, the “Ratio IC50” value in assay [1] is on record as above 23; in assay [3] it was above 57. Further, the IC50 in assay [2] (setting [8]) is above 125 µM; in assay [6], above 25 µM; in assay [7] it was above 25 µM; in assay [4] (setting [9]) it was above 50 µM; in assay [5] (setting [10]) it was 2.2 µM.

Take `CC(C)=Cc1nc(Nc2ccccc2)c2cc([N+](=O)[O-])ccc2n1`: the “Ratio IC50” value was 2.9 in assay [1] and above 7 in assay [3]. The IC50 in assay [2] (setting [8]) is above 125 µM; in assay [4] (setting [9]), 50 µM; in assay [5] (setting [10]), 17 µM.

In the case of `C[C@H]1c2cccc(O)c2C(=O)C2=C(O)[C@]3(O)C(=O)C(C(N)=O)=C(O)[C@@H](N(C)C)[C@@H]3[C@@H](O)[C@@H]21.O` [DOXYCYCLINE], the “Ratio IC50” value in assay [1] is listed as 3.1; in assay [3] it was 2.3.

In the case of `CC(C)=Cc1nc(Nc2ccc(F)cc2)c2cc([N+](=O)[O-])ccc2n1`, the “Ratio IC50” value in assay [1] is recorded as 4.8; in assay [3] it was above 11. Moreover, the IC50 in assay [2] (setting [8]) is above 62 µM; in assay [4] (setting [9]), 27 µM; in assay [5] (setting [10]) it was 5.6 µM.

With `Cc1ccc(S(=O)(=O)Cc2nc(Nc3cccc(Cl)c3)c3cc([N+](=O)[O-])ccc3n2)cc1`, the results for the “Ratio IC50” value in assay [1] and in assay [3] were above 77 and above 96, respectively. The IC50 in assay [2] (setting [8]) is above 125 µM; in assay [6], 11 µM; in assay [7], above 25 µM; in assay [4] (setting [9]), above 100 µM; in assay [5] (setting [10]), 1.3 µM.

In assay [6], `C[C@@H]1[C@H](O)[C@@H](C)/C=C/C=C/C=C/C=C/C=C/C=C/C=C/[C@H](O[C@@H]2O[C@H](C)[C@@H](O)[C@H](N)[C@@H]2O)C[C@@H]2O[C@](O)(C[C@@H](O)C[C@@H](O)[C@H](O)CC[C@@H](O)C[C@@H](O)CC(=O)O[C@H]1C)C[C@H](O)[C@H]2C(=O)O` [AMPHOTERICIN B] showed an IC50 of 0.06 µM.

As to `CC(C)=Cc1nc(Nc2cccc(Br)c2)c2cc([N+](=O)[O-])ccc2n1`, the results for the “Ratio IC50” value in assay [1] and in assay [3] were above 2 and above 8, respectively. The concentration for half-maximal inhibition (IC50) in assay [2] (setting [8]) is above 62 µM; in assay [4] (setting [9]), above 15 µM; in assay [5] (setting [10]), 7.5 µM.

As to `CCc1nc(N)nc(N)c1-c1ccc(Cl)cc1` [PYRIMETHAMINE], the IC50 in assay [7] is 1.5 µM.

With `Cc1ccc(S(=O)(=O)Cc2nc(Nc3cccc(Br)c3)c3ccccc3n2)cc1`, the “Ratio IC50” value in assay [1] and in assay [3] was above 1.2 in each case. Also, the IC50 in assay [2] (setting [8]) is above 15 µM; in assay [4] (setting [9]) it was above 15 µM; in assay [5] (setting [10]) it was 13 µM.

Take `Cc1ccc(S(=O)(=O)Cc2nc(Nc3cccc(Br)c3)c3cc([N+](=O)[O-])ccc3n2)cc1`: the IC50 entry in assay [2] (k562), in assay [4] (hepg2) and in assay [5] was “ND(Insoluble)” throughout.

Regarding `Cc1ccc(S(=O)(=O)Cc2nc(Nc3ccccc3Cl)c3ccccc3n2)cc1`, the results for the “Ratio IC50” value in assay [1] and in assay [3] were above 3.6 and 1.7, respectively. The IC50 was 24 µM in assay [2] (setting [8]), above 50 µM in assay [4] (setting [9]) and 14 µM in assay [5] (setting [10]).

As to `COc1cccc2c1C(=O)c1c(O)c3c(c(O)c1C2=O)C[C@@](O)(C(=O)CO)C[C@@H]3O[C@H]1C[C@H](N)[C@H](O)[C@H](C)O1` [DOXORUBICIN], the IC50 in assay [4] (setting [9]) is 0.2 µM.

Take `Cc1ccc(S(=O)(=O)Cc2nc(Nc3ccccc3)c3ccccc3n2)cc1`: the IC50 entry in assay [2] (k562), in assay [4] (hepg2) and in assay [5] was “ND(Insoluble)” each time.

As for `CC(C)=Cc1nc(Nc2cccc(C(F)(F)F)c2)c2cc([N+](=O)[O-])ccc2n1`, the “Ratio IC50” value in assay [1] was 31.3; in assay [3], above 39. The IC50 was above 125 µM in assay [2] (setting [8]), above 100 µM in assay [4] (setting [9]) and 3.2 µM in assay [5] (setting [10]).

On to `Cc1ccc(S(=O)(=O)Cc2nc(Nc3cccc(C(F)(F)F)c3)c3cc([N+](=O)[O-])ccc3n2)cc1`, for which the entries for the “Ratio IC50” value in assay [1] and in assay [3] were above 105 and above 131, respectively. The IC50 in assay [2] (setting [8]) is above 125 µM; in assay [6] it was 24 µM; in assay [7] it was above 25 µM; in assay [4] (setting [9]), above 100 µM; in assay [5] (setting [10]), 0.95 µM.

`Cc1ccc(S(=O)(=O)Cc2nc(Nc3ccccc3)c3cc([N+](=O)[O-])ccc3n2)cc1`: the “Ratio IC50” value in assay [1] is reported as above 5; in assay [3], above 25. The figures for the IC50 in assay [2] (setting [8]), in assay [4] (setting [9]) and in assay [5] (setting [10]) were above 125 µM, above 25 µM and 5 µM, respectively.

With `Cc1ccc(S(=O)(=O)Cc2nc(Nc3cccc(C(F)(F)F)c3)c3ccccc3n2)cc1`, the “Ratio IC50” value in assay [1] and in assay [3] was above 1.7 throughout. The IC50 in assay [2] (setting [8]) is above 25 µM; in assay [4] (setting [9]) it was above 25 µM; in assay [5] (setting [10]), 15 µM.

The record behind these values is ChEMBL document CHEMBL1154711, “Original quinazoline derivatives displaying antiplasmodial properties” (Eur J Med Chem, 2010).
